# Measured values collected from several papers.
# Protocols differ between the studies behind these lines.
# PTGS2: Prostaglandin G/H synthase 2 (PTGS2, Homo sapiens, UniProt P35354)
# CHRM3: Muscarinic acetylcholine receptor M3 (CHRM3, Homo sapiens, UniProt P20309)
# TMEM97: Sigma intracellular receptor 2 (TMEM97, Homo sapiens, UniProt Q5BJF2)
Structure (SMILES),target,assay,conditions,quantity,value
CN1C(=O)C(=Cc2cn(-c3nc(N4CCCC4)nc(N4CCOCC4)n3)c3ccccc23)C(=O)N(C)C1=O,PTGS2,"enzyme activity, inhibitor",,IC50,6 µM
C[C@@H]1NC(=O)[C@H](CC(N)=O)NC(=O)[C@H](Cc2ccccc2)NC(=O)[C@@H]2Cc3ccccc3CN2C(=O)[C@H](CCCNC(=N)N)NC(=O)[C@@H]2CCCN2C(=O)[C@H]2CCCN2C(=O)[C@H](Cc2ccccc2)NC1=O,"Melanocyte-stimulating hormone receptor (Mc1r, Mus musculus, UniProt Q01727)","reporter gene, agonist",,EC50,> 100 µM
Clc1cccc(N2CCNCC2)c1Cl,CHRM3,"ligand displacement, radioligand",cell membranes,Ki,25.1 µM
O=c1[nH]c2ccccc2n1CCCN1CCC(n2c(=O)[nH]c3cc(Cl)ccc32)CC1,"Alpha-1D adrenergic receptor (ADRA1D, Homo sapiens, UniProt P25100)",cell-free assay,,Ki,0.71 µM
CN[C@@H](C)[C@@H](O)c1ccccc1,TMEM97,"ligand displacement, radioligand",,Ki,> 10 µM
CCCCCCCCCCCCNCCCc1ccc([N+](=O)[O-])cc1,CHRM3,"ligand displacement, radioligand",,Ki,3.3 µM
CN1CC[C@@]23CCCC[C@@H]2[C@@H]1Cc1ccc(O)cc13,TMEM97,"ligand displacement, radioligand",,Ki,2.94 µM
CN1C(=O)C(=Cc2cn(-c3nc(Cl)nc(N4CCOCC4)n3)c3ccccc23)C(=O)N(C)C1=O,PTGS2,"enzyme activity, inhibitor",,IC50,0.1 µM
